{
  "source": "paper PMC10972827",
  "about": "(Food Chemistry: X, 2024)",
  "key": {"α-amylase [1]": {"target": "α-amylase", "experiment": "α-amylase activity test", "type": "biochemical", "conditions": "α-amylase 10 U/mL, 1% soluble starch, 37 °C"}, "α-amylase [2]": {"test_system": "α-amylase", "experiment": "Inhibitory kinetic assay", "type": "biochemical", "conditions": "Lineweaver-Burk double reciprocal plots, 0.5-2.0% starch", "how_it_was_run": "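Commercial α-amylase (0.35 mL, 10 U/mL) preincubated alone or with theaflavin monomer for 5 min at 37 °C. Soluble starch (0.5, 1.0, 1.5, 2.0%) added and incubated 15 min at 37 °C. Reducing sugar measured with DNS reagent (100 °C, 5 min), A540. Initial velocities fitted to Michaelis–Menten for Km and Vmax. Inhibition type assigned from Lineweaver–Burk double-reciprocal plots. Results given as mean ± SD.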"}, "α-amylase [3]": {"test_system": "α-amylase", "experiment": "Fluorescence spectroscopy", "type": "binding", "how_it_was_run": "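Commercial α-amylase (10 U/mL) mixed with each theaflavin monomer (10–200 μg/mL) at each temperature. Fluorescence spectra recorded at 278 nm over a 290–450 nm scan. Ksv derived from the Stern–Volmer relation (τ0 10−8 s). Ka and n derived from a log((F0−F)/F) vs log[Q] plot. ΔH and ΔS derived from a van't Hoff fit. Results given as mean ± SD.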"}},
  "data": [
    {"smiles": "O=c1c(O)cc([C@H]2Oc3cc(O)cc(O)c3C[C@H]2O)cc2c([C@H]3Oc4cc(O)cc(O)c4C[C@H]3O)cc(O)c(O)c12", "note": "[TF1, theaflavin]", "values": [
      {"measurement": "IC50, inhibitory activity on α-amylase", "setting": "α-amylase [1]", "result": 71.43, "unit": "µg/mL"},
      {"measurement": "inhibition type against α-amylase", "setting": "α-amylase [2]", "result": "mixed"},
      {"measurement": "Ka (binding constant)", "setting": "α-amylase [3]; 298 K", "result": 4.4955, "unit": "L/g"},
      {"measurement": "Ksv (quenching constant)", "setting": "α-amylase [3]; 298 K", "result": 4.7890, "unit": "L/g"},
      {"measurement": "Ka (binding constant)", "setting": "α-amylase [3]; 303 K", "result": 5.1038, "unit": "L/g"},
      {"measurement": "Ksv (quenching constant)", "setting": "α-amylase [3]; 303 K", "result": 4.6468, "unit": "L/g"},
      {"measurement": "Ka (binding constant)", "setting": "α-amylase [3]; 310 K", "result": 5.6151, "unit": "L/g"},
      {"measurement": "Ksv (quenching constant)", "setting": "α-amylase [3]; 310 K", "result": 4.2950, "unit": "L/g"}
    ]}
  ]
}
